Measurements pooled from the literature.
Target: Dual specificity tyrosine-phosphorylation-regulated kinase 1A (DYRK1A, Homo sapiens, UniProt Q13627)
Read-out: enzyme activity
Action: inhibitor

| SMILES | assay | conditions | remaining activity |
| --- | --- | --- | --- |
| Cc1sc(C(=O)NC2COC2)cc1-n1cc(NC(=O)Nc2c(F)cccc2Cl)cn1 | – | 10 µM | 95.5% |
| CC(C)(O)[C@H]1CC[C@H](Nc2ccc3ncc(-c4cccc(C(F)(F)F)c4)n3n2)CC1 | – | 1 µM | 22.1% |
| Cc1cnc(NC2CCOCC2)nc1-n1cnc(C(=O)NC(CN)c2cc(F)cc(Cl)c2)c1 (stereo not drawn) | radiometric | 1 µM | 84% |
| O=C(O)c1ccc2c(c1)nc(Nc1cccc(F)c1)c1ccncc12 | radiometric | 1 µM | 0% |
| CCN(CC)CCNC(=O)c1c(C)[nH]c(/C=C2\C(=O)Nc3ccc(Cl)cc32)c1C | – | 0.5 µM | 47.2% |
| COc1cc(Nc2cnc(C#N)c(O[C@H](C)CN(C)C)n2)ncc1-c1cnn(C)c1 | radiometric | 1 µM | 91% |
| O=C(O)c1ccc2c(c1)nc(Nc1ccc3ccccc3c1)c1ccncc12 | radiometric | 1 µM | 2% |
| Nc1nc(NC2CCCCC2)sc1C(=O)c1ccccc1 | – | 10 µM | 25% |
| O=C(O)c1ccc2c(c1)nc(NCCc1ccccc1)c1ccncc12 | radiometric | 1 µM | 10% |
| Nc1nc(Nc2ccccc2)sc1C(=O)c1c(F)cccc1F | – | 10 µM | 10% |
| O=c1cc(-c2cccc3c2Sc2ccccc2S3)oc(N2CCOCC2)c1 | – | 0.5 µM | 95% |
| CC(C)(C)c1nc2c(s1)c1nc(N)ncc1c1ccc(NS(=O)(=O)c3c(F)cccc3F)c(F)c12 | radiometric | 1 µM | 88% |
| COc1cc2nccc(Oc3ccc(NC(=S)NC(=O)c4ccccc4C)cc3)c2cc1OC | – | 0.5 µM | 95.4% |
| COc1cccc(Nc2nc3cc(C(=O)O)ccc3c3cnccc23)c1 | radiometric | 1 µM | 2% |
| FC(F)c1nc2ccccc2n1-c1nc(N2CCOCC2)nc(N2CCOCC2)n1 | – | 10 µM | 78% |
